Laboratory results reported in PMC9682045 (Biochemistry and Biophysics Reports, 2022).
Several values for one entry are separate records, joined by “and”; a condition that tells them apart may be missing. Identical values can stand only once.

Columns and labels:
[1] = Cytotoxicity in the HCoV 229E CPE assay; format: cell-based; settings: human, MRC5 cells, not infected
Method in brief: (§1)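 Uninfected MRC5 human fetal lung fibroblasts seeded at 20,000 cells/well; test compound in cell assay medium as 3-fold serial dilutions to 8 concentrations, duplicate wells. Untreated cell controls run in parallel. Cytotoxicity expressed as percentage viability, with CC50 derived from this.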

[2] = Cytotoxicity in the HCoV 229E qPCR assay; format: cell-based; settings: human, MRC5 cells, not infected
Method in brief: as §1

HCoV 229E = HCoV 229E qPCR assay in MRC5 cells; format: cell-based, human coronavirus 229E; settings: read-out: HCoV 229E qPCR assay EC50, 200 TCID50, 2 days, viral RNA
Method in brief: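 MRC5 human fetal lung fibroblasts seeded at 20,000 cells/well received test compound (3-fold serial dilutions to 8 concentrations, duplicate wells) in cell assay medium and were infected with 200 TCID50 HCoV 229E. Viral RNA was quantified by qPCR following a previously published protocol. Uninfected untreated and infected untreated controls ran in parallel. Percentage inhibition was recorded; EC50 is the concentration giving 50% of maximal effect.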

[3] = a patient with MS; cited from earlier work
[4] = test system: COVID-19-related lethality; settings: meta-regression, patients with MS and COVID-19, N = 5634, P = 0.035; cited from earlier work

Structure (SMILES)	CC50 at 3 days [1]	CC50 at 2 days [2]	EC50 (HCoV 229E)	plasma concentration [3]	protective effect on COVID-19-related lethality (β) [4]
Cc1oncc1C(=O)Nc1ccc(C(F)(F)F)cc1 [Leflunomide, leflunomide]	> 100 µM	> 100 µM			
CCC(CC)COC(=O)[C@H](C)N[P@](=O)(OC[C@H]1O[C@@](C#N)(c2ccc3c(N)ncnn23)[C@H](O)[C@@H]1O)Oc1ccccc1 [Remdesivir (blinded), remdesivir]	> 100 µM	> 100 µM	< 46 nM		
C/C(O)=C(\C#N)C(=O)Nc1ccc(C(F)(F)F)cc1 [Teriflunomide, teriflunomide]	> 100 µM	> 100 µM		130 μM and 35 mg/L	−0.11
